This is an account of results in ChEMBL document CHEMBL2417468, “4β-[4'-(1-(Aryl)ureido)benzamide]podophyllotoxins as DNA topoisomerase I and IIα inhibitors and apoptosis inducing agents” (2013).

Molecules are shown by their SMILES. Active and inactive are the calls of the source. The calls are words filed in the database; no cut-off is given here.

The subject of one test is Gurav. In words: (§1) Growth inhibition of human Gurav cells after 48 hrs by sulforhodamine B assay. In kind it is functional. On the technique in general: In SRB staining, fixed cells bind dye roughly in proportion to their protein.
Test [1] relates to COLO 205. The test is described as follows: Growth inhibition of human COLO205 cells after 48 hrs by sulforhodamine B assay. In kind it is functional.
A further test has as its system KB. In words: Growth inhibition of human KB cells after 48 hrs by sulforhodamine B assay. Type of test: functional.
The test system of a further test is A2780. The test is described as follows: Growth inhibition of human A2780 cells after 48 hrs by sulforhodamine B assay. In kind it is functional.
The test system of another test is DWD. In words: (§2) Growth inhibition of human DWD cells after 48 hrs by sulforhodamine B assay. Type of test: functional.
Another test deals with HOP-62. In words: Growth inhibition of human HOP62 cells after 48 hrs by sulforhodamine B assay. In kind it is functional.
The test system of another test is A549. In words: Growth inhibition of human A549 cells after 48 hrs by sulforhodamine B assay. Type of test: functional.
Another test has as its system SiHa. The test is described as follows: Growth inhibition of human SiHa cells after 48 hrs by sulforhodamine B assay. In kind it is functional.
The test system of a further test is MCF7. The test is described as follows: Growth inhibition of human MCF7 cells after 48 hrs by sulforhodamine B assay. Type of test: functional. As to conditions: MCF7, 48 h.
A further test has as its system ZR-75-1. In words: Growth inhibition of human ZR-75-1 cells after 48 hrs by sulforhodamine B assay. In kind it is functional.
A short description of test [2]: as §1. In kind it is functional.
The subject of test [3] is COLO 205. In words: Cell cycle arrest in human COLO205 cells assessed as accumulation at S phase at 2 uM after 24 hrs by propidium iodide staining-based FACS flow cytometric analysis (reference value: 4.21%). In kind it is functional. Background: In flow cytometry, cells or beads pass a laser one at a time.
A short description of test [4]: as §2. In kind it is functional.
The test system of test [5] is MDA-MB-231. In words: Cytotoxicity against human MDA-MB-231 cells assessed as cell viability at <0.5 to 1 uM after 24 hrs by MTT assay. In kind it is functional, cell-based. The gist of the method:
(§3)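 Colo-205 (RPMI, 10% FCS) and MDA-MB-231 (DMEM, 2 mM glutamax, 10% FCS, penicillin/streptomycin) seeded at 1 104 cells/well, 18 h preincubation; fresh medium with compound at 0.5, 1, 2 and 4 µM for 24 h at 37 °C; MTT 2 h, formazan solubilised, OD 570 nm; DMSO ≤0.25%, DMSO-only wells as untreated control.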

In test [6] the test system is COLO 205. The test is described as follows: Induction of apoptosis in human COLO205 cells assessed as DNA fragmentation at 2 to 4 uM after 24 hrs by Hoechst staining-based confocal microscopic analysis. Type of test: functional, cell-based. The gist of the method: (§4)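 Colo-205 cells on coverslips treated 24 h at 2 and 4 µM, 4% paraformaldehyde fixed 15 min, RNase-treated 30 min at 37 °C, Hoechst-stained; nuclear morphology (fragmentation, blebbing) by confocal microscopy versus untreated cells.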

Test [7] relates to MDA-MB-231. The test is described as follows: Cytotoxicity against human MDA-MB-231 cells assessed as cell viability at 2 to 4 uM after 24 hrs by MTT assay. In kind it is functional, cell-based. The gist of the method:
as §3
(In general: Tetrazolium assays rely on reduction of a dye to a coloured formazan, in cell work by metabolically active cells.)

In test [8] the test system is COLO 205. In words: Induction of apoptosis in human COLO205 cells assessed as blebbing at 2 to 4 uM after 24 hrs by Hoechst staining-based confocal microscopic analysis. In kind it is functional, cell-based. The gist of the method: as §4
For test [9], the system named is COLO 205. In words: Cytotoxicity against human COLO205 cells assessed as viable cells at 2 uM after 24 hrs by trypan blue exclusion assay. Type of test: functional, cell-based. The method in brief:
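Colo-205 cells treated 24 h at 1, 2 and 4 µM, trypsinised, mixed with 0.4% trypan blue (10 µl per 100 µl cells), counted on haemocytometer; percentage dead cells calculated; triplicate samples.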

Test [10] deals with DNA topoisomerase 2-alpha (Homo sapiens) (UniProt P11388). The test is described as follows: Inhibition of human topoisomerase 2alpha-mediated relaxation of supercoiled pBR322 DNA at 2 uM after 30 mins by agarose gel electrophoresis. The method in brief: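 Purified human topoisomerase IIα (4 units) with 200 ng supercoiled pBR322 and compound at 2 µM, 30 min at 30 °C in 10 mM Tris-HCl pH 7.9, 50 mM NaCl, 5 mM MgCl2, 1 mM EDTA, 1 mM ATP, 15 µg/mL BSA; EDTA-stopped; 1% agarose gel in TAE, ethidium bromide, UV visualisation.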
Chain of DNA topoisomerase 2-alpha (Homo sapiens) (P11388 whole entry): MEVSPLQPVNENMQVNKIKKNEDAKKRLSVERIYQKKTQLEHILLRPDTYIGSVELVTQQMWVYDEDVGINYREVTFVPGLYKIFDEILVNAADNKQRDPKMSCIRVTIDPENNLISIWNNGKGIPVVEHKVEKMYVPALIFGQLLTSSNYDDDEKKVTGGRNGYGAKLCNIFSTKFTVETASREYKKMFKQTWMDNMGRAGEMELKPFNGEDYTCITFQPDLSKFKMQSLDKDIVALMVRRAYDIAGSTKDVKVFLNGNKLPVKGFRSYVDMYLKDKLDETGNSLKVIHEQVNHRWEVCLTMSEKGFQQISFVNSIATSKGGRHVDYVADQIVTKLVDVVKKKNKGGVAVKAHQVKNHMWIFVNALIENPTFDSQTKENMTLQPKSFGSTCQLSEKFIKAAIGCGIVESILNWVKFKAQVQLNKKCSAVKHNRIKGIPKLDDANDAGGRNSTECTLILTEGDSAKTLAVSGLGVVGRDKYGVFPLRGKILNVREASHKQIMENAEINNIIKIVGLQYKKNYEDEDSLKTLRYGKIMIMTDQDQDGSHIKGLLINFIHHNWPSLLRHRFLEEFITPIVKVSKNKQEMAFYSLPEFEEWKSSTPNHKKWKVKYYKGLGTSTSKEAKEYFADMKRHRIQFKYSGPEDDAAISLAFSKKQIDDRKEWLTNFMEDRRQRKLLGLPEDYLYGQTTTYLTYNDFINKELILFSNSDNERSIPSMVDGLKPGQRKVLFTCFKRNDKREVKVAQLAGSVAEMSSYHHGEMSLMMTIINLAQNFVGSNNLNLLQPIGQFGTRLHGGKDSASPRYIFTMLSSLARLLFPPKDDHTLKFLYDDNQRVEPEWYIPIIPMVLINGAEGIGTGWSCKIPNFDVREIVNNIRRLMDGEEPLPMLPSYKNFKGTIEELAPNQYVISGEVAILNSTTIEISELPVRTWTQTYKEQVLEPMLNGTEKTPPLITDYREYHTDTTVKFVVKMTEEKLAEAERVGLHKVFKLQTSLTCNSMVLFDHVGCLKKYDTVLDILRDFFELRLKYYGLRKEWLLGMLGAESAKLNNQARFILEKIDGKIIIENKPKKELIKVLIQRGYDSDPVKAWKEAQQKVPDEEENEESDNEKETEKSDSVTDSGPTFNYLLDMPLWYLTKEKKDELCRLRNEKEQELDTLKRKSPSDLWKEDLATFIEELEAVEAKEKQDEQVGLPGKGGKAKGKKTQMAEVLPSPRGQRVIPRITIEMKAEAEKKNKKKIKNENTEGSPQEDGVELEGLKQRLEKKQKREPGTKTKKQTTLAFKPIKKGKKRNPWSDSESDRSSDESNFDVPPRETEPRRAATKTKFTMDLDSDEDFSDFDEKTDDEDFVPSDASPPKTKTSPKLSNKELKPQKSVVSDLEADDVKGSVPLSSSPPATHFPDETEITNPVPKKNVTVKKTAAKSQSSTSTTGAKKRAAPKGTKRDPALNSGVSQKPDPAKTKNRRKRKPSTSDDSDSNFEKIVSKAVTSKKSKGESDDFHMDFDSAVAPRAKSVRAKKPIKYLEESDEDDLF

Test [11] relates to COLO 205. In words: Induction of apoptosis in human COLO205 cells assessed as caspase-3 activation at 2 uM after 24 hrs by Western blotting analysis. Type of test: functional, cell-based. The gist of the method:
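Colo-205 cells grown to 80% confluency, 2 µM final for 24 h; RIPA lysates with protease inhibitors, Bradford-quantified, 50 µg protein per lane on 12% SDS-PAGE, PVDF transfer, probed overnight at 4 °C for active caspase-3, β-actin as loading control, chemiluminescent detection.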

Test [12] deals with COLO 205. In words: Cytotoxicity against human COLO205 cells assessed as cell viability at <0.5 to 1 uM after 24 hrs by MTT assay. Type of test: functional, cell-based. The method in brief: as §3
Test [13] concerns the target T1, DNA topoisomerase 1 (Homo sapiens) (UniProt P11387).
T1 sequence (whole entry): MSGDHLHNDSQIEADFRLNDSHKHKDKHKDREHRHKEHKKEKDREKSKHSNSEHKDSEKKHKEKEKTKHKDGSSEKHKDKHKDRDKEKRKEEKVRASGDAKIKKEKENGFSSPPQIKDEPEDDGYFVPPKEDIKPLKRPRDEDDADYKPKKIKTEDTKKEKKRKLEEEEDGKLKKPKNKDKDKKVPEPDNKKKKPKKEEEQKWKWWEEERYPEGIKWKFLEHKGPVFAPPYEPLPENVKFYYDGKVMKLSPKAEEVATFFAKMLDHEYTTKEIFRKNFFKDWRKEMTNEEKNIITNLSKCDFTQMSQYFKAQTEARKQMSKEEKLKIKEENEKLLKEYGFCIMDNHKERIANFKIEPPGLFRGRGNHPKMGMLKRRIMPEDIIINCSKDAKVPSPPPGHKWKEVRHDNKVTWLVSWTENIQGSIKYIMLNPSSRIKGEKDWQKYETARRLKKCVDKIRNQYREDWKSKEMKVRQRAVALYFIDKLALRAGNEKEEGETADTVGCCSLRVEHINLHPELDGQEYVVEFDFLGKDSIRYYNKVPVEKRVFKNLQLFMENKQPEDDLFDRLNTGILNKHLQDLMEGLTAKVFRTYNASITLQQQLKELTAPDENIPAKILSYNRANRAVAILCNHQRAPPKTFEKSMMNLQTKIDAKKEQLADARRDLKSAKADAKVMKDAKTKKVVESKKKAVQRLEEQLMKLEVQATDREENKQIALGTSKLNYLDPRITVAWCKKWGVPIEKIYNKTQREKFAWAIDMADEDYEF
In words: Inhibition of human topoisomerase 1-mediated relaxation of supercoiled pBR322 DNA at 2 uM after 30 mins by agarose gel electrophoresis. The method in brief:
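500 ng supercoiled pBR322 with 0.4 units recombinant human topoisomerase I, compound at 2 µM, 30 min at 37 °C in 10 mM Tris-HCl pH 7.9, 150 mM NaCl, 0.1% BSA, 1 mM spermidine, 5% glycerol; stopped with sarcosyl/dye; relaxation read on 1% agarose gel; camptothecin as reference.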

In test [14] the test system is COLO 205. In words: Cell cycle arrest in human COLO205 cells assessed as accumulation at G0/G1 phase at 2 uM after 24 hrs by propidium iodide staining-based FACS flow cytometric analysis (reference value: 65.23%). In kind it is functional.
For test [15], the system named is COLO 205. In words: Cytotoxicity against human COLO205 cells assessed as cell viability at 2 to 4 uM after 24 hrs by MTT assay. Type of test: functional, cell-based. The gist of the method: as §3
Test [16] has as its system COLO 205. In words: Cell cycle arrest in human COLO205 cells assessed as accumulation at G2/M phase at 2 uM after 24 hrs by propidium iodide staining-based FACS flow cytometric analysis (reference value: 29.52%). Type of test: functional.
The test system of test [17] is COLO 205. In words: Induction of apoptosis in human COLO205 cells assessed as caspase-3 activation at 2 uM after 24 hrs by ELISA. In kind it is functional, cell-based. The gist of the method: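 Colo-205 cells exposed 24 h at 2 µM; lysates in 2X reaction buffer with DTT plus caspase substrate, 1 h at 37 °C; fluorescence read at ex 400/em 505 nm; three independent experiments, mean ± S.D., versus untreated control.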

Test [18] has as its system COLO 205. The test is described as follows: Cytotoxicity against human COLO205 cells assessed as reduction in cellular ATP level at 2 uM after 24 hrs by bioluminescence assay. In kind it is functional, cell-based. The gist of the method:
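Colo-205 cells exposed 24 h at 2 µM, lysed in ice-cold RIPA, debris spun off at 4 °C; intracellular ATP in supernatant by luciferin-luciferase bioluminescence kit; three independent experiments, mean ± S.D., untreated control.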

One may read the GI50 as the concentration giving 50% growth inhibition. On to `COc1cc([C@@H]2c3cc4c(cc3[C@@H](NC(=O)c3ccc(NC(=O)Nc5cc(C(F)(F)F)cc(C(F)(F)F)c5)cc3)[C@H]3COC(=O)[C@H]23)OCO4)cc(OC)c1OC`, for which the GI50 entry in the test with Gurav, in the test with COLO 205 [1], in the test on DWD, in the test with HOP-62 and with SiHa was “inactive” in each case. The GI50 with KB turned out to be 2600 nM; with A2780 (A2780, 48 h), 2300 nM; in the test on A549 (A549, 48 h), 2980 nM; with MCF7, 2700 nM; in the test on ZR-75-1 (ZR-75-1, 48 h) it was 2220 nM.
With `COc1cc([C@@H]2c3cc4c(cc3[C@@H](NC(=O)c3ccc(NC(=O)Nc5ccc(Cl)cc5)cc3)[C@H]3COC(=O)[C@H]23)OCO4)cc(OC)c1OC`, the 50% growth inhibitory concentration (GI50) in test [2] amounted to 1970 nM; with COLO 205 [1] (COLO 205, 48 h), 10 nM; in the test with A2780 (A2780, 48 h) it was 2200 nM; in [4], 100 nM; in the test on HOP-62 (HOP-62, 48 h), 170 nM; with A549 (A549, 48 h), 2140 nM. The GI50 is 110 nM in the test with MCF7 and 130 nM with ZR-75-1 (ZR-75-1, 48 h). Also, in the test with COLO 205 [3], the “Percent of cells in S phase” value came out at 4.83%. The GI50 result in the test on KB and in the test with SiHa was “inactive” in each case. In addition, the result in the test with MDA-MB-231 [5] and with COLO 205 [12] was inactive. The result in the test on COLO 205 [6], with MDA-MB-231 [7], in the test with COLO 205 [8], in the test on COLO 205 [9], in the test with COLO 205 [11] and with COLO 205 [15] was Active. For the same compound, the outcome in the test on COLO 205 [17] and with COLO 205 [18] was Active. Further, in test [10], the “Inhibition of relaxation (qualitative call)” value is “Active”. In test [13], the inhibition result is “Active”. The Activity in the test with COLO 205 [14] was found to be 78.12%; with COLO 205 [16], 17.06%.
For the compound `COc1cc([C@@H]2c3cc4c(cc3[C@@H](NC(=O)c3ccc(NC(=O)Nc5c(Cl)cccc5Cl)cc3)[C@H]3COC(=O)[C@H]23)OCO4)cc(OC)c1OC`, the GI50 entry in the test with Gurav, in the test with COLO 205 [1], in the test on A2780, in the test on DWD, in the test with HOP-62 and in the test with A549 was “inactive” in each case. Besides, the GI50 result with SiHa and in the test on ZR-75-1 was “inactive” in each case. Further, the GI50 with KB was found to be 2800 nM; with MCF7 it was 150 nM.
Consider `COc1cc([C@@H]2c3cc4c(cc3[C@@H](O[C@@H]3O[C@@H]5CO[C@@H](C)O[C@H]5[C@H](O)[C@H]3O)[C@H]3COC(=O)[C@H]23)OCO4)cc(OC)c1O` [ETOPOSIDE], for which the GI50 worked out at 510 nM in test [2]; 130 nM in the test on COLO 205 [1] (COLO 205, 48 h); 310 nM with KB; 620 nM in [4]; 800 nM with HOP-62 (HOP-62, 48 h); 3080 nM in the test with A549 (A549, 48 h). Besides, the 50% growth inhibitory concentration (GI50) with SiHa was determined as 3110 nM; with ZR-75-1 (ZR-75-1, 48 h), 200 nM. For the same compound, the “Percent of cells in S phase” value in the test with COLO 205 [3] was found to be 7.36%. Further, the result in the test on MDA-MB-231 [5] and in the test on COLO 205 [12] was inactive. In addition, the outcome in the test with COLO 205 [6], in the test on MDA-MB-231 [7], in the test on COLO 205 [8], with COLO 205 [9], in the test on COLO 205 [11] and with COLO 205 [15] was Active. The outcome in the test on COLO 205 [17] and in the test with COLO 205 [18] was Active. For the same compound, the Activity in the test on COLO 205 [14] is given as 42.68%; with COLO 205 [16], 49.63%.
